Published values from different studies.
Target: Mitogen-activated protein kinase kinase kinase kinase 4 (MAP4K4, Homo sapiens, UniProt O95819)

For `C=CC(=O)N1CCC(C(=O)NCC(=O)N2CCN(c3nc(-c4cnc(N)nc4C(F)F)nc(N4CCOCC4)n3)CC2)CC1`, the remaining binding was 80% (binding; competition with immobilised ligand; 1 µM).
With `O=C(NS(=O)(=O)c1ccc(NCC2CCOCC2)c([N+](=O)[O-])c1)c1ccc(N2CCN(Cc3ccc(C(F)(F)F)cc3-c3ccc(Cl)cc3)CC2)cc1Oc1cnc2[nH]ccc2c1` the remaining binding was 95% (cell-free assay; competition with immobilised ligand; 1 µM).
The remaining binding of `O=C(c1ccc(Nc2ncc(Cl)c(-c3ccc(Cl)s3)n2)cc1)N1CCC(N2CCCC2)CC1` is reported as 26% (binding; competition with immobilised ligand; 1 µM).
With `COc1ccnn2ncc(-c3ccnc(N(C)C)n3)c12` the remaining binding was 93% (binding; 1 µM).
With `O=C(NCCCC1CCCCC1)c1ccc(CNC(=O)c2cnn(-c3ccccc3)c2C(F)(F)F)cc1` the remaining binding was 81% (cell-free assay; competition with immobilised ligand; 0.1 µM).
With `Nc1ncc2c(n1)-c1c([nH]c3ccc(C#CC4CC4)cc13)CCCC2` the remaining binding was 90% (binding; competition with immobilised ligand; 1 µM).
`CC(=O)N1CCC(c2ccc(C(=O)NC(=N)N)cc2C(F)(F)F)CC1` has a remaining binding of 100% (cell-free assay; competition with immobilised ligand; 1 µM).
The remaining binding of `Cc1cnc(Nc2ccc(C(=O)N3CCC(N4CCCC4)CC3)cc2)nc1-c1cc2ccccc2s1` is reported as 67% (binding; competition with immobilised ligand; 1 µM).
`CNC(=O)[C@@H]1CC[C@@H](n2c(-c3ccc4cnccc4c3)nc3ccc(C(=O)NCc4cccc(C(N)=O)c4)cc32)C1` gave a remaining binding of 100% (binding; competition with immobilised ligand; 1 µM).
`O=C(Nc1c[nH]nc1C(=O)NC1CCNCC1)c1cc(F)cc(F)c1` has a remaining binding of 100% (binding; competition with immobilised ligand; 1 µM).
`Cc1c(C(=O)O)cc(-c2ccc(C3CCNCC3)cc2)c2ccc(-c3ccc(C(F)(F)F)cc3)cc12` has a remaining binding of 76% (binding; competition with immobilised ligand; 1 µM).
The remaining binding of `CN(C)c1nccc(-c2cnn3ncccc23)n1` is reported as 87% (binding; 1 µM).
`C[C@@H](c1ccc(-n2cnc3c(N)ncnc32)cc1)N1CCc2nn(C)c(Cc3ccccc3)c2C1=O` gave a remaining binding of 97% (binding; competition with immobilised ligand; 0.1 µM).
`CC1CCCN1c1nccc(-c2cnn3ncccc23)n1` (stereo not drawn) gave a remaining binding of 100% (binding; 1 µM).
`c1cncc(-c2cccc(Nc3nccc(NC4CCCCC4)n3)c2)c1` gave a remaining binding of 26% (binding; competition with immobilised ligand; 10 µM).
With `CN(c1nccc(-c2cnn3ncccc23)n1)C1CC1` the remaining binding was 13% (binding; 1 µM).
For `CCc1ccccc1C(=O)Nc1n[nH]c2c(C)c(F)c(C3C(C#N)=C(C)N(C)C(C)=C3C#N)cc12`, the remaining binding was 100% (cell-free assay; competition with immobilised ligand; 1 µM).
For `N[C@@H]1CCN(c2nccc(-c3cnn4ncccc34)n2)C1`, the remaining binding was 100% (binding; 1 µM).
With `CN(C)c1ncnc(-c2ccc3nc(Nc4cc(CN5CCN(C(=O)CC(F)(F)F)CC5)ccn4)[nH]c3c2)c1Cl` the remaining binding was 100% (cell-free assay; competition with immobilised ligand; 1 µM).
The remaining binding of `F[C@@H]1CCN(c2nccc(-c3cnn4ncccc34)n2)C1` is reported as 76% (binding; 1 µM).
With `O=C(NCCCN1CCOCC1)c1ccc(Nc2ncc(Cl)c(-c3ccc(Cl)s3)n2)cc1` the remaining binding was 67% (binding; competition with immobilised ligand; 1 µM).
